According to ChEMBL document CHEMBL5357042, “Discovery of imidazo[1,2-b]pyridazine-containing TAK1 kinase inhibitors with excellent activities against multiple myeloma” (RSC Med Chem, 2024):
Active and inactive are the calls of the source. The rule behind the calls is not given here.

Assays:
[1] = target: T1, Mitogen-activated protein kinase kinase kinase 7 (Homo sapiens) (UniProt O43318); assay: Inhibition of TAK1 (unknown origin) at 20 nM by ADP-Glo kinase assay
T1 sequence (whole entry): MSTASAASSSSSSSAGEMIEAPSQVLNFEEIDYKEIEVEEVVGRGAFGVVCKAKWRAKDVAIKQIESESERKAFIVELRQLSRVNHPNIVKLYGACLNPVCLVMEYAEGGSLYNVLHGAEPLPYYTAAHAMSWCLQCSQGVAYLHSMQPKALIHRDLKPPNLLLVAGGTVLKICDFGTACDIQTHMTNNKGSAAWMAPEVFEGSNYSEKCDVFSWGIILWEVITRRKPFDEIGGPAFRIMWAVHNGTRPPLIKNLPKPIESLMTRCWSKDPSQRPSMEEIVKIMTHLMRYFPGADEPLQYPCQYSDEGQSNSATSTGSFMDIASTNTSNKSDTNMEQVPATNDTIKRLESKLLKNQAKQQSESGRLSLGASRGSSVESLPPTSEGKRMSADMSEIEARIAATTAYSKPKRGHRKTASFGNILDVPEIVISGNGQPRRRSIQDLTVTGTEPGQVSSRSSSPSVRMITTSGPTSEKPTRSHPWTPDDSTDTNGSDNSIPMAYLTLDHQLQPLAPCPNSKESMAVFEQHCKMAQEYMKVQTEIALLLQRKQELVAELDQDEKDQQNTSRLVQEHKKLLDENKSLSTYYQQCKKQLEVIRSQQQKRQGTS

[2] = target: Proto-oncogene tyrosine-protein kinase receptor Ret (Homo sapiens) (UniProt P07949); assay: Inhibition of human RET at 50 to 500 nM by KinomeScan analysis; settings: dose 50-500 nM
[3] = target: cAMP-dependent protein kinase catalytic subunit alpha (Homo sapiens) (UniProt P17612); assay: Inhibition of human wild type partial length PKAC-alpha (10 to 351 residues) expressed in bacterial expression system at 50 to 500 nM by KinomeScan analysis; settings: dose 50-500 nM
[4] = target: Tyrosine-protein kinase JAK2 (Homo sapiens) (UniProt O60674); assay: Inhibition of human wild type partial length JAK2 (829 to 1132 residues) expressed in mammalian expression system at 50 to 500 nM by KinomeScan analysis; settings: dose 50-500 nM
NCI-H929 = assay: Cytotoxicity against human NCI-H929 cells assessed as reduction in cell viability incubated for 72 hrs by CellTiter-Blue assay; type: functional
How it was run: (§1)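 H929 (RPMI, 10% heat-inactivated FBS) or MPC-11 (DMEM, 10% FBS) cells, under 10 passages, 37 °C, 5% CO₂; 4–5 × 10³ cells/well seeded, 24 h, then compound at various concentrations for 72 h. CellTiter-Blue added for 3 h, fluorescence ex/em 560/590 nm. Normalized to DMSO-treated cells; triplicate, mean and standard deviation.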

[5] = target: Fibroblast growth factor receptor 3 (Homo sapiens) (UniProt P22607); assay: Inhibition of human wild type partial length FGFR3 (442 to 771 residues) expressed in bacterial expression system at 50 to 500 nM by KinomeScan analysis; settings: dose 50-500 nM
[6] = target: Tyrosine-protein kinase ZAP-70 (Homo sapiens) (UniProt P43403); assay: Inhibition of human wild type partial length ZAP70 (20 to 299 residues) expressed in mammalian expression system at 50 to 500 nM by KinomeScan analysis; settings: dose 50-500 nM
[7] = target: Aurora kinase A (Homo sapiens) (UniProt O14965); assay: Inhibition of human wild type partial length Aurora A (122 to 401 residues) expressed in mammalian expression system at 50 to 500 nM by KinomeScan analysis; settings: dose 50-500 nM
[8] = target: RAC-beta serine/threonine-protein kinase (Homo sapiens) (UniProt P31751); assay: Inhibition of human wild type partial length AKT2 expressed in bacterial expression system at 50 to 500 nM by KinomeScan analysis; settings: dose 50-500 nM
[9] = target: Epidermal growth factor receptor (Homo sapiens) (UniProt P00533); assay: Inhibition of human wild type partial length EGFR (669 to 1011 residues) expressed in bacterial expression system at 50 to 500 nM by KinomeScan analysis; settings: dose 50-500 nM
[10] = target: Fibroblast growth factor receptor 2 (Homo sapiens) (UniProt P21802); assay: Inhibition of human wild type partial length FGFR2 (457 to 769 residues) expressed in bacterial expression system at 50 to 500 nM by KinomeScan analysis; settings: dose 50-500 nM
MPC-11 = assay: Cytotoxicity against mouse MPC-11 cells assessed as reduction in cell viability incubated for 72 hrs by CellTiter-Blue assay; type: functional; how it was run: as §1
[11] = target: Mast/stem cell growth factor receptor Kit (Homo sapiens) (UniProt P10721); assay: Inhibition of human wild type partial length c-Kit (545 to 952 residues) expressed in mammalian expression system at 50 to 500 nM by KinomeScan analysis; settings: dose 50-500 nM
[12] = target: Aurora kinase B (Homo sapiens) (UniProt Q96GD4); assay: Inhibition of human wild type partial length Aurora B (25 to 303 residues) expressed in mammalian expression system at 50 to 500 nM by KinomeScan analysis; settings: dose 50-500 nM
[13] = target: Vascular endothelial growth factor receptor 2 (Homo sapiens) (UniProt P35968); assay: Inhibition of human wild type partial length VEGFR2 (787 to 1253 residues) expressed in mammalian expression system at 50 to 500 nM by KinomeScan analysis; settings: dose 50-500 nM
[14] = target: Platelet-derived growth factor receptor beta (Homo sapiens) (UniProt P09619); assay: Inhibition of human wild type partial length PDGFRB (582 to 1009 residues) expressed in bacterial expression system at 50 to 500 nM by KinomeScan analysis; settings: dose 50-500 nM
[15] = target: RAC-alpha serine/threonine-protein kinase (Homo sapiens) (UniProt P31749); assay: Inhibition of human wild type partial length AKT1 expressed in bacterial expression system at 50 to 500 nM by KinomeScan analysis; settings: dose 50-500 nM
[16] = target: Serine/threonine-protein kinase B-raf (Homo sapiens) (UniProt P15056); assay: Inhibition of human wild type partial length BRAF (429 to 741 residues) expressed in mammalian expression system at 50 to 500 nM by KinomeScan analysis; settings: dose 50-500 nM
[17] = target: Mitogen-activated protein kinase kinase kinase 7 (Mus musculus) (UniProt Q62073); assay: Inhibition of TAK1 in mouse MPC-11 cells assessed as reduction in TAK1 phosphorylation at Ser412 residue at 0.1 to 0.5 uM incubated for 48 hrs by Western blot analysis; type: cell-based; settings: dose 0.1-0.5 µM
How it was run: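 MPC-11 cells (0.5–1 × 10⁶/well) seeded, treated after 24 h for 48 h; DMSO control. BCA protein quantitation, 10% SDS-PAGE, PVDF; pTAK1, TAK1, β-actin antibodies overnight 4 °C, HRP secondaries 2 h 24 °C, chemiluminescence. Bands quantified relative to actin; duplicates, mean and standard deviation.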

[18] = target: Mitogen-activated protein kinase kinase kinase 7 (Homo sapiens, UniProt O43318); assay: Inhibition of human TAK1 using casein as substrate in presence of [gamma-33P]-ATP by radiometric hotspot kinase assay
[19] = target: Platelet-derived growth factor receptor alpha (Homo sapiens) (UniProt P16234); assay: Inhibition of human wild type partial length PDGFRA (575 to 1002 residues) expressed in mammalian expression system at 50 to 500 nM by KinomeScan analysis; settings: dose 50-500 nM
[20] = target: T1, Mitogen-activated protein kinase kinase kinase 7 (Homo sapiens); assay: Inhibition of TAK1 (unknown origin) at 100 nM by ADP-Glo kinase assay
[21] = target: T1, Mitogen-activated protein kinase kinase kinase 7 (Homo sapiens); assay: Inhibition of TAK1 (unknown origin) at 500 nM by ADP-Glo kinase assay

Sequence of Platelet-derived growth factor receptor beta (Homo sapiens) (P09619 whole entry, the tested form may be a part): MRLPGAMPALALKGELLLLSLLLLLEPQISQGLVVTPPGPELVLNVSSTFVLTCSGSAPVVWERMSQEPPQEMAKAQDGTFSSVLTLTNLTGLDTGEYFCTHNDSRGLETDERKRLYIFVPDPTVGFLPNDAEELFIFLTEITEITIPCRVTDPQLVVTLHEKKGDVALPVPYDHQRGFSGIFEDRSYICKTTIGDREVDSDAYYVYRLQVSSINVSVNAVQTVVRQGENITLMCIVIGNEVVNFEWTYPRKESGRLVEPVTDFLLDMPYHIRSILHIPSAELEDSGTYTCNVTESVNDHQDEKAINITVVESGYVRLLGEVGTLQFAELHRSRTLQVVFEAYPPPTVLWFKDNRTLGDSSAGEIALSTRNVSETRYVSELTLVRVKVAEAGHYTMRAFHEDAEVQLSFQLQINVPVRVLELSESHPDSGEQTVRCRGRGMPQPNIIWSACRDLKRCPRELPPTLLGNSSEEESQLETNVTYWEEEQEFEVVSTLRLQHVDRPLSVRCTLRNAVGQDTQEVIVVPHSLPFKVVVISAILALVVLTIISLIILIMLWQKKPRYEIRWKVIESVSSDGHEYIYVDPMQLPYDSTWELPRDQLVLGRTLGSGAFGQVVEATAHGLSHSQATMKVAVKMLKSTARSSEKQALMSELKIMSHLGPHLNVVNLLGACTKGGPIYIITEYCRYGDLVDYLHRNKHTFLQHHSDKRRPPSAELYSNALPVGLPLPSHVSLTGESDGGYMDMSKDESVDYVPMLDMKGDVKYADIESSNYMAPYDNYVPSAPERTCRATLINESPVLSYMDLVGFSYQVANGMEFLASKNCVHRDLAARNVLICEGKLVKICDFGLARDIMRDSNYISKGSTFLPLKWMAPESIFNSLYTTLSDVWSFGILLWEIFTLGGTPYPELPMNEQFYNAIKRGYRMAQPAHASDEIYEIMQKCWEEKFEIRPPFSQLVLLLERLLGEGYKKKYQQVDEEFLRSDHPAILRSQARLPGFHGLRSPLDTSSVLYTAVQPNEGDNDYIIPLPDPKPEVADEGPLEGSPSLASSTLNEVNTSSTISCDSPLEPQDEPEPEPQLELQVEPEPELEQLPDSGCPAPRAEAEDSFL
Sequence of Fibroblast growth factor receptor 2 (Homo sapiens) (P21802 22-821 limits assumed): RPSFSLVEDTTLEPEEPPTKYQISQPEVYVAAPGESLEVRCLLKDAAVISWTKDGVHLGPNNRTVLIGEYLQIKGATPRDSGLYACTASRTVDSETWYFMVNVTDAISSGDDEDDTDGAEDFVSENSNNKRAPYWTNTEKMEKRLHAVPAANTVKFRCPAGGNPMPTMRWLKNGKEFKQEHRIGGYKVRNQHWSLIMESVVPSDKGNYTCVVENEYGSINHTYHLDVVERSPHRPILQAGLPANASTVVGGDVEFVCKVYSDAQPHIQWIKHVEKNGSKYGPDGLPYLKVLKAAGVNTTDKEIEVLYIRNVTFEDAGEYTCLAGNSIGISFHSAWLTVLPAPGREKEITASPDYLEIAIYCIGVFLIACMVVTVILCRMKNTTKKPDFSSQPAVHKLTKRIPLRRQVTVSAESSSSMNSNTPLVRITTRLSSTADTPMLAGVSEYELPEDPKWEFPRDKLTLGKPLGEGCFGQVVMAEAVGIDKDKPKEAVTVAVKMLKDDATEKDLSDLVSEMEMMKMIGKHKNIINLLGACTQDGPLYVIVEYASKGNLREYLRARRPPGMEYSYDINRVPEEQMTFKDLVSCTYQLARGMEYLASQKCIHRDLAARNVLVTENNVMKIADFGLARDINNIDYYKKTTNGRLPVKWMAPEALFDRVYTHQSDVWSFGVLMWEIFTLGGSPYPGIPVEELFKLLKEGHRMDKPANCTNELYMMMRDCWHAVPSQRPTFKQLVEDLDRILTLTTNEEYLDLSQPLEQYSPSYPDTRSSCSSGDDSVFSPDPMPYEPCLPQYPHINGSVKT
Sequence of Proto-oncogene tyrosine-protein kinase receptor Ret (Homo sapiens) (P07949 whole entry, the tested form may be a part): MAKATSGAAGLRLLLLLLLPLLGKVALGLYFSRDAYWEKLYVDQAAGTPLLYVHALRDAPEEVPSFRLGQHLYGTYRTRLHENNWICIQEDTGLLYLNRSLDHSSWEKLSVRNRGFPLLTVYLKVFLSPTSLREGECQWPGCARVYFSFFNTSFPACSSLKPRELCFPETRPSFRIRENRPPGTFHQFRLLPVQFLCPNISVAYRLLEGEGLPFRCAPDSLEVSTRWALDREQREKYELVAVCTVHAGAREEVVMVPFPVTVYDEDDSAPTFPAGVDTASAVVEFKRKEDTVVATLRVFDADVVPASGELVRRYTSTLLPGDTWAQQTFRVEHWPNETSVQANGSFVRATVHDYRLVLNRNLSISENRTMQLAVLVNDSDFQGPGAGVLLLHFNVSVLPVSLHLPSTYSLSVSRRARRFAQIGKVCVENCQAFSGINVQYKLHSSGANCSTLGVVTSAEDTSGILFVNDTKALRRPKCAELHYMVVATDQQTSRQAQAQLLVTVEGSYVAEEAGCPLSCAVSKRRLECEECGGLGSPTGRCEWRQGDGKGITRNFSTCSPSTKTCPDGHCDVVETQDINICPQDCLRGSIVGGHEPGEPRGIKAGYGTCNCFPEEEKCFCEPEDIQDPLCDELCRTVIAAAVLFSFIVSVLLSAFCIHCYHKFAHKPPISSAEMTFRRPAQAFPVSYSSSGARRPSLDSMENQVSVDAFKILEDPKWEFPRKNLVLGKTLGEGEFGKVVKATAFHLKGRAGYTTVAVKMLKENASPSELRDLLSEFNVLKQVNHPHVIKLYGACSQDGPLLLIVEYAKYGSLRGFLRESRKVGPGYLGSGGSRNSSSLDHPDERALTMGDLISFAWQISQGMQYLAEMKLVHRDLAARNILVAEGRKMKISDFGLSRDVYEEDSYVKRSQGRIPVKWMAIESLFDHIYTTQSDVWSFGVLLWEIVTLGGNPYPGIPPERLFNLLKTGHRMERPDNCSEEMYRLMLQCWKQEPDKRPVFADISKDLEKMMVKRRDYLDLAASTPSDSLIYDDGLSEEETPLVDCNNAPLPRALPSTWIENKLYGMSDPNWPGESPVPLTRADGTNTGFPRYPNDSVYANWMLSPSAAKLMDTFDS
Sequence of Fibroblast growth factor receptor 3 (Homo sapiens) (P22607 23-806 limits assumed): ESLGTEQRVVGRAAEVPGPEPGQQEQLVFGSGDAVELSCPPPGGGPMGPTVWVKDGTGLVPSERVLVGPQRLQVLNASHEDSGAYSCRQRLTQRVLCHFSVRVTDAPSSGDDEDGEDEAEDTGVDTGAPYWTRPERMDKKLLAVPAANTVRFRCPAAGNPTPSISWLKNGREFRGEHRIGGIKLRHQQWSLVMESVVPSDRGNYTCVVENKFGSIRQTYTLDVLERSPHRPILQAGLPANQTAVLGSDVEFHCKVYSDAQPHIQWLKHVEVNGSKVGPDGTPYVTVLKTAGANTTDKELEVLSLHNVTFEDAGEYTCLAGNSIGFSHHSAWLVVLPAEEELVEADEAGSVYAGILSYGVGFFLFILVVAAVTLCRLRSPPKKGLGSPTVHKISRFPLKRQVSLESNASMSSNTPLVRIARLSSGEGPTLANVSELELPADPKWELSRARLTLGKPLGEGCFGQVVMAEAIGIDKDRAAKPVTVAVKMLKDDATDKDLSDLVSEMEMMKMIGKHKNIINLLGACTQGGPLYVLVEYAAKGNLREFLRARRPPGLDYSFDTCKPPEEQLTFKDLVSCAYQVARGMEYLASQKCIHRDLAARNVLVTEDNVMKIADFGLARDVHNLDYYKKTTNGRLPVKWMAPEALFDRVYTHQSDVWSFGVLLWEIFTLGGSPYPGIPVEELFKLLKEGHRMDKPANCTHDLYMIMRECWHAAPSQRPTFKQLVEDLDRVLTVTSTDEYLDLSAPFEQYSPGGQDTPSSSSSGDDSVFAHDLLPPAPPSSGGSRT
Sequence of Mast/stem cell growth factor receptor Kit (Homo sapiens) (P10721 whole entry, the tested form may be a part): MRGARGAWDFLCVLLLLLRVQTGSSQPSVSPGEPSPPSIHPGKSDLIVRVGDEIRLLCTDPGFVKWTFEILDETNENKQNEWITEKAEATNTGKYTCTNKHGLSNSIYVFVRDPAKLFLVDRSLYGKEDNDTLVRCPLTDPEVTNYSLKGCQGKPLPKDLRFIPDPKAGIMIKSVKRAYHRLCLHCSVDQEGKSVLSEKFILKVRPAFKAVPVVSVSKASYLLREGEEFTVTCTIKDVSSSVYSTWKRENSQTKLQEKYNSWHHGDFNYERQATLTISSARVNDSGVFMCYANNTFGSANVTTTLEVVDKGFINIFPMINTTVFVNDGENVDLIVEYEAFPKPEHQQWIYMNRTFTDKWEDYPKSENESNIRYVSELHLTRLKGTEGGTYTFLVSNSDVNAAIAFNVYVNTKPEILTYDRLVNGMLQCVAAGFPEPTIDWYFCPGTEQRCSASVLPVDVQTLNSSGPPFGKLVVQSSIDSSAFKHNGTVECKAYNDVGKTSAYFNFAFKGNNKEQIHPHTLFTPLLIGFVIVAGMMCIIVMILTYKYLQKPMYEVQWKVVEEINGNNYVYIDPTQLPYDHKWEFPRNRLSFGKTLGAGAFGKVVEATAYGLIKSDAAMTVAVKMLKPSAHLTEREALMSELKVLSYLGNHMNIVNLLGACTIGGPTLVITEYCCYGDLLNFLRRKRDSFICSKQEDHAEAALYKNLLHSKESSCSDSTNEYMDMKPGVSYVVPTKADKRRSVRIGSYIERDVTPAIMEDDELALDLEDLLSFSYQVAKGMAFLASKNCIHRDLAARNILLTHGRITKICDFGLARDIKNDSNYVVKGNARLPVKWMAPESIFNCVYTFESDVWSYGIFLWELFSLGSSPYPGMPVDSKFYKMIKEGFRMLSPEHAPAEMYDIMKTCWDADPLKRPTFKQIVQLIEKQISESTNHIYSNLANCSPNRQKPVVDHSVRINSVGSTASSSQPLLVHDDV

inhibition [1]: > 50%
inhibition [2]: Active
inhibition [3]: Active
inhibition [4]: Active
inhibition [5]: Active
inhibition [6]: Active
inhibition [7]: Active
inhibition [8]: Active
inhibition [9]: Active
inhibition [10]: Active
inhibition [11]: Active
inhibition [12]: Active
inhibition [13]: Active
inhibition [14]: Active
inhibition [15]: Active
inhibition [16]: Active
inhibition [17]: Active
IC50 [18]: 55 nM
inhibition [19]: Active
inhibition [20]: > 50%
inhibition [21]: 100%
SMILES: C[C@@H]1CN(c2ccc3ncc(-c4ccc5[nH]nc(C6CC6)c5c4)n3n2)C[C@H](C)O1
GI50 (NCI-H929): 43 nM
GI50 (MPC-11): 41 nM
